Laboratory results as given in ChEMBL document CHEMBL1149140, “Orally bioavailable competitive CCR5 antagonists” (J Med Chem, 2004).

Key:
[1] = Cmax in rats at a dose of […] mg/kg; format: ADME, organism-based; settings: rat, in vivo, 1 mg/kg
Rattus norvegicus = assay: AUC in rats at a dose of […] mg/kg; format: ADME, organism-based, Plasma; settings: in vivo, 1 mg/kg
[2] = Mean residence time was determined; format: ADME, organism-based; settings: in vivo
[3] = Oral bioavailability; format: ADME, organism-based; settings: eutheria, in vivo
[4] = Tmax in rats; format: ADME, organism-based; settings: rat, in vivo
[5] = target: T1, C-C chemokine receptor type 5 (Homo sapiens, UniProt P51681); assay: Antagonistic activity against human C-C chemokine receptor type 5.; format: functional
Outline: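 SPA radioligand binding using membranes from CHO cells transfected with human or cynomolgus CCR5. Buffer was 50 mM HEPES, 6 mM CaCl2, 12 mM MgCl2, 100 mM NaCl and 0.5% BSA. Incubated 2 h shaking at room temperature. Nonspecific binding defined with 100 nM unlabeled MIP-1α. IC50 reported.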

[6] = target: T1, C-C chemokine receptor type 5; assay: Rises in intracellular [Ca2+] levels by using [Ca2+] sensitive Fluo4 dye in C-C chemokine receptor type 5-transfected CHO cells.; format: functional, cell-based
Outline: (§1)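 CCR5-transfected CHO cells were loaded with 4 µM Fluo4 for 1 h at 37 °C (HBSS, 20 mM HEPES pH 7.4, 0.1% BSA, 2.5 mM probenecid), then washed. Compound preincubated 2 h at room temperature. Baseline read 20 s on FLIPR, then MIP-1α added (final 10 nM) and recorded 3 min. IC50 from concentration-dependent reduction of Fmax−Fmin.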

[7] = (§2) Compound was evaluated for rises in intracellular [Ca2+] levels pre-incubation at 2.5 min in [Ca2+] Mobilization Assay; format: functional, cell-based
Outline: (§3)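 Fluo4-loaded CCR5-transfected CHO cells on FLIPR. Baseline read 20 s, then compound added and monitored 2.5 min, then MIP-1α agonist (final 10 nM) added and fluorescence recorded 3 min. IC50 from inhibition of the MIP-1α-induced fluorescence rise.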

[8] = Compound was evaluated for rises in intracellular [Ca2+] levels pre-incubation at 2 hr in [Ca2+] Mobilization Assay; format: functional, cell-based; outline: as §1
[9] = target: CCR5 (Macaca fascicularis); assay: Antagonistic activity against cynomolgus monkey C-C chemokine receptor type 5
[10] = Cmax in monkeys at a dose of […] mg/kg; format: ADME, organism-based; settings: simiiformes, in vivo, 1 mg/kg
[11] = Mean residence time in rat; format: ADME, organism-based; settings: in vivo
[12] = Oral bioavailability in rat; format: ADME, organism-based; settings: in vivo
[13] = Compound was evaluated for rises in intracellular [Ca2+] levels by using [Ca2+] sensitive Fluo4 dye in CCR5-transfected CHO cells; format: functional, cell-based; outline: as §1
[14] = AUC in monkeys at a dose of […] mg/kg; format: ADME, organism-based, Plasma; settings: simiiformes, in vivo, 1 mg/kg
[15] = Mean residence time in monkeys; format: ADME, organism-based; settings: simiiformes, in vivo
[16] = Tmax in monkeys; format: ADME; settings: simiiformes, in vivo
[17] = Mean residence time in rats; format: ADME, organism-based; settings: rat, in vivo
Homo sapiens = species on record: Homo sapiens; assay: as §2; format: functional, organism-based; outline: as §3

T1 sequence (P51681 whole entry): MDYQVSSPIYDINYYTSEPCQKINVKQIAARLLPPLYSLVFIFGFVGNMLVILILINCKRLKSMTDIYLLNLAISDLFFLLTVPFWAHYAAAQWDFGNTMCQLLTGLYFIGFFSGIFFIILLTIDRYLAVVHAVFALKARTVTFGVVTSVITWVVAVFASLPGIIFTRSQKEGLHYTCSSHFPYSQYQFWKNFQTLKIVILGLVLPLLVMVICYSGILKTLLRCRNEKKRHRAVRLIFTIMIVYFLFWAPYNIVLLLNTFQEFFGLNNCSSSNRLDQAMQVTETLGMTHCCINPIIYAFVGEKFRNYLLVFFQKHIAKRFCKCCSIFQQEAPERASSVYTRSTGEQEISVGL

`Cc1nc(-c2ccncc2)nc(C)c1C(=O)N1CCC(C)(N2CCC(N(c3ccccc3)c3ccccc3)CC2)CC1` showed a Cmax [1] of 73 ng/mL, an AUG (Rattus norvegicus) of 513 ng·h/mL and an MRT [2] of 5.8 h. It also gave a bioavailability [3] of 57%, a Tmax [4] of 0.5 h and an IC50 [5] of 2.8 nM. For the same compound, the IC50 [6] was 30 nM, the IC50 [7] was 125 nM and the IC50 [8] was 24.6 nM. It also gave an IC50 [9] of 7.9 nM.
`Cc1cc(C)c(S(=O)(=O)N2CCC(C)(N3CCC(N(c4ccccc4)c4ccccc4)CC3)CC2)c(C)c1` gave an IC50 [5] of 41 nM.
Compound `Cc1cccc(C)c1C(=O)N1CCC(C)(N2CCC(Nc3ccc(-c4ccccc4)cc3)CC2)CC1` has an IC50 [5] of 460 nM.
In the case of `CC1(N2CCC(N(c3ccccc3)c3ccccc3)CC2)CCN(C(=O)c2cccc3ccccc23)CC1`, the Cmax [10] is reported as 70 ng/mL, the AUG (Rattus norvegicus) is reported as 518 ng·h/mL and the MRT [11] is reported as 14.4 h. The bioavailability [12] was 100%, the IC50 [7] was 610 nM and the IC50 [8] was 29 nM. The IC50 [13] was 29.4 nM.
With `Cc1nc(-c2ccccc2)nc(C)c1C(=O)N1CCC(C)(N2CCC(N(c3ccccc3)c3ccccc3)CC2)CC1` the Cmax [10] was 12 ng/mL, the AUG [14] was 115 ng/mL/h and the bioavailability [3] was 0%. For the same compound, the bioavailability [12] was 86%.
`Cc1cccc(C)c1C(=O)N1CCC(C)(N2CCC(NCc3ccccc3)CC2)CC1` showed an IC50 [5] of over 1000 nM and an IC50 [6] of over 1000 nM.
`CC1(N2CCC(N(c3ccccc3)c3ccccc3)CC2)CCN(C(=O)C2CCCCC2)CC1` showed an IC50 [5] of 408 nM and an IC50 [6] of 580 nM.
Work on `CN(C)C(=O)c1ccccc1C(=O)N1CCC(C)(N2CCC(N(c3ccccc3)c3ccccc3)CC2)CC1` yielded an IC50 [5] of over 100 nM.
`Cc1cccc(C)c1C(=O)N1CCC(C)(N2CCC(N(Cc3ccccc3)Cc3ccccc3)CC2)CC1` gave an IC50 [5] of 75 nM.
With `COc1cc(CN(c2ccccc2)C2CCN(C3(C)CCN(C(=O)c4c(C)cc[n+]([O-])c4C)CC3)CC2)cc(OC)c1OC` the IC50 [5] was over 1000 nM.
Work on `Cc1cc[n+]([O-])c(C)c1C(=O)N1CCC(C)(N2CCC(N(Cc3ccccc3C#N)c3ccccc3)CC2)CC1` yielded an IC50 [5] of 80 nM and an IC50 [6] of over 3000 nM.
`COc1cccc(OC)c1C(=O)N1CCC(C)(N2CCC(N(c3ccccc3)c3ccccc3)CC2)CC1` showed an IC50 [5] of 42 nM.
`Cc1cccc(C)c1C(=O)N1CCC(C)(N2CCC(Nc3cccc4ccn(C)c34)CC2)CC1` showed an IC50 [5] of 102 nM and an IC50 [6] of 2170 nM.
With `Cc1cccc(C)c1C(=O)N1CCC(C)(N2CCC(N(Cc3ccccc3)c3ccccc3)CC2)CC1` the Cmax [10] was 7 ng/mL, the Cmax [1] was 90 ng/mL and the AUG [14] was 33 ng·h/mL. It also gave an AUG (Rattus norvegicus) of 569 ng·h/mL, an MRT [2] of 8.9 h and an MRT [15] of 4.1 h. The bioavailability [3] was 4%, the bioavailability [12] was 85% and the Tmax [16] was 0.5 h. It also gave an IC50 [7] of 200 nM.
For `Cc1cccc(C)c1C(=O)N1CCC(C)(N2CCC(N(c3ccccc3)c3ccccc3)CC2)CC1`, the Cmax [10] was 81 ng/mL, the AUG (Rattus norvegicus) was 664 ng·h/mL and the MRT [17] was 6.9 h. It also gave a bioavailability [3] of 0%, a bioavailability [12] of 62% and a Tmax [4] of 0.5 h. The IC50 [7] was 250 nM.
Compound `Cc1ccccc1C(=O)N1CCC(C)(N2CCC(N(c3ccccc3)c3ccccc3)CC2)CC1` has an IC50 [5] of 7.8 nM and an IC50 [6] of 67 nM.
In the case of `Cc1nc[n+]([O-])c(C)c1C(=O)N1CCC(C)(N2CCC(N(c3ccccc3)c3ccccc3)CC2)CC1`, the Cmax [10] is reported as 91 ng/mL, the Cmax [1] is reported as 91 ng/mL and the AUG [14] is reported as 1550 ng·h/mL. The AUG (Rattus norvegicus) was 1030 ng·h/mL, the MRT [2] was 6 h and the MRT [15] was 5.1 h. For the same compound, the bioavailability [3] was 58% and the bioavailability [12] was 94%.
`Cc1cccc(C)c1C(=O)N1CCC(C)(N2CCC(Nc3ccccc3)CC2)CC1` gave an IC50 [5] of 100 nM.
`CC1(N2CCC(N(c3ccccc3)c3ccccc3)CC2)CCN(C(=O)c2c[nH]c3ccccc23)CC1` gave an IC50 [5] of 48 nM and an IC50 [6] of 283 nM.
Compound `Cc1cc[n+]([O-])c(C)c1C(=O)N1CCC(C)(N2CCC(N(c3ccccc3)c3ccccc3)CC2)CC1` has an IC50 [5] of 3.3 nM, an IC50 [6] of 16 nM and an IC50 [7] of 33 nM. It also gave an IC50 [8] of 16 nM.
Work on `Cc1cc[n+]([O-])c(C)c1C(=O)N1CCC(N2CCC(N(c3ccccc3)c3ccccc3)CC2)CC1` yielded an IC50 [5] of 9 nM and an IC50 [6] of 127 nM.
Compound `Cc1cccc(C)c1C(=O)N1CCC(C)(N2CCC(N(Cc3ccccc3)c3ccc(Br)cc3)CC2)CC1` has an IC50 [5] of 2.3 nM, an IC50 [6] of 15.6 nM and an IC50 [7] of 1450 nM. For the same compound, the IC50 [8] was 28 nM.
Compound `Cc1ncnc(C)c1C(=O)N1CCC(C)(N2CCC(N(c3ccccc3)c3ccccc3)CC2)CC1` has an IC50 (Homo sapiens) of 28 nM and an IC50 [8] of 8 nM.
`Cc1ccnc(C)c1C(=O)N1CCC(C)(N2CCC(N(c3ccccc3)c3ccccc3)CC2)CC1` gave an IC50 [7] of 114 nM.
For `Cc1cccc(C)c1C(=O)N1CCC(C)(N2CCC(Nc3ccc4ccn(C)c4c3)CC2)CC1`, the IC50 [5] was 91 nM and the IC50 [6] was 1680 nM.
In the case of `Cc1cccc(C)c1C(=O)N1CCC(C)(N2CCC(Nc3ccc(C(F)(F)F)cc3)CC2)CC1`, the IC50 [5] is reported as 0.8 nM and the IC50 [6] is reported as 27.3 nM.
